Experimental data reported in the EternaBench riboswitch data.

System: MS2 coat protein
Assay: apparent Kd, MS2 coat protein; higher = weaker binding; RNA-MaP array; FMN 200 µM where present
Method in brief: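 SNAP-549-labelled MS2 coat protein, doubled from 0.7 or 1.5 nM to 3 µM, was titrated over designs transcribed by stalled E. coli RNA polymerase on Illumina sequencing-chip clusters. Titrations were run without and then with constant ligand in 100 mM Tris-HCl pH 7.5, 80 mM KCl, 4 mM MgCl2, BSA, DTT, yeast tRNA and Tween-20. The apparent Kd is the median of filtered per-cluster fits to green signal normalised to red-channel RNA signal and control-cluster median Fmax.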

[1] = designed as: ON switch for flavin mononucleotide, no ligand
[2] = ligand present: flavin mononucleotide, designed as: ON switch for flavin mononucleotide
[3] = designed as: OFF switch for flavin mononucleotide, no ligand
[4] = ligand present: flavin mononucleotide, designed as: OFF switch for flavin mononucleotide

Row | Sequence | apparent Kd [1] [nM] | apparent Kd [2] [nM] | apparent Kd [3] [nM] | apparent Kd [4] [nM]
1 | AAAAAAAAAAGUGAGGAUAUGGGAAAAUUAACAUGAGGAUCACCCAUGUGAUAAAAAAAAAAAAACCAGAAGGUACAAAAAAAAAA | 69.5 | 26.4 | – | –
2 | AGCAACAUGAGGAUCACCCAUGUUGGUUCGAAAACGGACUCACAGGAUAUACGGCAUAAUCGCUCGUAGAAGGGUGCGUCCUCA | 14 | 12.8 | – | –
3 | GGUGCACGCACAGGAUAUCCGGCGAAGCUCGUCGGAGAAGGGUGACAUGAGGAUCACCCAUGUACGUGCAACCCAGUUUGAGAG | 85.2 | 31.4 | – | –
4 | GAGUAGUUGAAAGGAUAUCGAUUGUUAUAGAAUCGAGAAGGUUCUAACAUGAGGAUCACCCAUGUAGGACUAUUCCUGUGUAUC | 12.9 | 11 | – | –
5 | UGAAAUCAUGUAGGAUAUGCAUGGCGAAGCUACGCAGAAGGACAUGAGGAUCACCCAUGUGCUAGCUACCGGAUACGGUGGCAA | – | – | 99.1 | 230
6 | ACAUGAGGAUCACCCAUGUAGAAGGAGAGGGCAGAAUUUACGCAGGAUAUGCAUUUUUGGGAAAAGUAGAAGGGUGAGGGCGGA | 36.4 | 25.2 | – | –
7 | CUAUUCCGAGGAUAUACAUGAGGAUCACCCAUGUCGGGCCUCUGCGUUUAGCGCGAAAGUAGAAGGUGGGUUUC | – | – | 34.5 | 33.6
8 | GAAGUUGGUAGGCCCUCGGAACAUGAGGAUCACCCAUGUAAGGAGGAUAUGCCCGGUACCCGCUGGCAGAAGGCCUUAUAAGAA | – | – | 11.1 | 68.8
9 | UUGUUAAGGAGAGGAUAUUGACAUGAGGAUCACCCAUGUACAUGGGAGUGUUUACUGAAUUCUUACGAGAAGGCUUACAUAUUU | – | – | 216 | 102
10 | UAUAGGCUAGGAUAUACAACACUUGGUUCGAAUGUUUGGAGACAUGAGGAUCACCCAUGUAGAAGGAGCAUUUC | – | – | 64.8 | 190
11 | AGCUACGUUUCGUAGCAGUGUCAUCGAGAAGGCCUUAUUACAUGAGGAUCACCCAUGUGGACAUGGGAGGAUAUCGAUGAUACA | 61.3 | 8.06 | – | –
12 | AGAAUAAACCAGAAGGCCGAGAUACAUGAGGAUCACCCAUGUAUACUUUGGAGGAUAUGGAUGAUUCAAGUGCGUUUCGUAGCA | 3.98 | 3.36 | – | –
13 | GUACUGUAGUGAGGAUAUACGAGUUCGAUAGAACGGCGAUCCAUUUAUACAUGAGGAUCACCCAUGUAGAAGGCACUUCAGUAC | – | – | 6.32 | 53.9
14 | AAGAAUCAAGGAUAUGCAUGAUACGACAUGAGGAUCACCCAUGUCCUCAUGCGUAUCCUUGCAGAAGGUGAGUAUA | – | – | 13.8 | 17.1
15 | UUACUACAUGAGGAUCACCCAUGUCAGGAUAUUGUCUAUACCGUGGAAGCUGUGUCGAUAAGAAGGGACUGUAU | – | – | 20.5 | 34.8
16 | AAAAAACAUGAGGAUCACCCAUGUGAGGAUAUGAUGAAAGAUUGAAAAAGGUUGAAAGUCAGAAGGUAUGUGAA | – | – | 56.9 | 59.7
17 | AACCUAUUACAGAAGGCCAGCUACAUGAGGAUCACCCAUGUCGAGUCAUGGAGGAUAUGUAGUAACCUGCACGCGGGCGGAUAC | 50.7 | 7.18 | – | –
18 | CGCGGACAAGAGAAGGCCAGACCUCGGAACCUGAGGCACCGCUAGGCAUGGAGGAUAUCUUGACAUGAGGAUCACCCAUGUACU | 665 | 33.7 | – | –
19 | AGGAGAAAUGUAGGAUAUGGGCAUAUAUAUGGGCAAAGCGCAUAUAUAUGCCCAGAAGGACAUGAGGAUCACCCAUGUUUCCCU | – | – | 12.5 | 13.6
20 | CAUUUACAGGGAGGAUAUACAUGAGGAUCACCCAUGUCAUCAUACGAUCUUUCUUUUGUAUGAGUGUAGAAGGCCCAACUACCA | – | – | 13.6 | 14.6
21 | AGAGUUUCGUUGUGACCCAUUCACAUGAGGAUCACCCAUGUAGAGGAUAUAGGUCACCACGGUACCUAGAAGGCUACAGGUGUG | – | – | 13.4 | 15.5
22 | AAAAAGGCAGGAUAUACAUGAGGAUCACCCAUGUGAAAAAAAAAAAAAAAAAAAAAGUGUAGAAGGGUCAAAAA | – | – | 56.9 | 46.7
23 | AACAGUACAGGAUAUACAUGAGGAUCACCCAUGUGAGAAUUAUGUGGCGUACCACAAAGUAGAAGGGUACUGGA | – | – | 81.7 | 308
24 | AGGUAACAUGAGGAUCACCCAUGUCAGGAUAUCAUGAAGAUUAGAUUAGAGGAGAGGUUGAGAAGGGACUAUAU | – | – | 55.6 | 49.5
25 | AGGCAGCUACAUGAGGAUCACCCAUGUCUGUUUGGAUCUUCCAGAAGGCACGUAAAAUCGGUGGGUGAGGAUAUGGUAGGUCCC | 30.9 | 9.91 | – | –
26 | GGUUGUCAUAGUCAUCCUUAACGUACAUGAGGAUCACCCAUGUAGGAUAUGCUACUCAAAGAGUAGCAGAAGGGCGUGUGUCUU | – | – | 31 | 35.5
27 | UGAAAGUGAGGAUAUGGUGAGUAGUGCCUGAGCGCUGCUCACCAGAAGGCACAUGAGGAUCACCCAUGUAAAUG | – | – | 53.4 | 170
